# Columns and labels:
# [1] = biological target: T1, Myelin-associated glycoprotein (Homo sapiens, UniProt P20916); experiment: Inhibition of human MAG after 30 min by competitive ELISA
# T1 sequence (P20916 whole entry): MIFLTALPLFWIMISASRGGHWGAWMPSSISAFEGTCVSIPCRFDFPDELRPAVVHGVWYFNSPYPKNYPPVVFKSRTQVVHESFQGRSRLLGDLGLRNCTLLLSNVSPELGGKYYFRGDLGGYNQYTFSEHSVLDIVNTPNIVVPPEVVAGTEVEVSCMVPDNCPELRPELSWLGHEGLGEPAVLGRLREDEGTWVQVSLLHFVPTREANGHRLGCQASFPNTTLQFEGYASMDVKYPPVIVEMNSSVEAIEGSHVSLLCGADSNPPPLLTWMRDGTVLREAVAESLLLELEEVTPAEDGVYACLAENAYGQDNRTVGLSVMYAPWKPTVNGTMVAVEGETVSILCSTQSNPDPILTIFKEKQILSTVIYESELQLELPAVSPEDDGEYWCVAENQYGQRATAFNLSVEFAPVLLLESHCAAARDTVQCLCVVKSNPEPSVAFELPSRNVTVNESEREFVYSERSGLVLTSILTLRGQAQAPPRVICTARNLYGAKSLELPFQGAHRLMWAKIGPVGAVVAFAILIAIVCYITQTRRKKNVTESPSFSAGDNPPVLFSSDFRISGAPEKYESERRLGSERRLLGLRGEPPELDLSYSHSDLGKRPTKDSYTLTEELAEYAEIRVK
# B-cell receptor CD22 [2] = biological target: T2, B-cell receptor CD22 (Homo sapiens, UniProt P20273); experiment: Antagonist activity at human CD22 after 1 hr by competitive ELISA; format: functional
# T2 sequence (P20273 whole entry): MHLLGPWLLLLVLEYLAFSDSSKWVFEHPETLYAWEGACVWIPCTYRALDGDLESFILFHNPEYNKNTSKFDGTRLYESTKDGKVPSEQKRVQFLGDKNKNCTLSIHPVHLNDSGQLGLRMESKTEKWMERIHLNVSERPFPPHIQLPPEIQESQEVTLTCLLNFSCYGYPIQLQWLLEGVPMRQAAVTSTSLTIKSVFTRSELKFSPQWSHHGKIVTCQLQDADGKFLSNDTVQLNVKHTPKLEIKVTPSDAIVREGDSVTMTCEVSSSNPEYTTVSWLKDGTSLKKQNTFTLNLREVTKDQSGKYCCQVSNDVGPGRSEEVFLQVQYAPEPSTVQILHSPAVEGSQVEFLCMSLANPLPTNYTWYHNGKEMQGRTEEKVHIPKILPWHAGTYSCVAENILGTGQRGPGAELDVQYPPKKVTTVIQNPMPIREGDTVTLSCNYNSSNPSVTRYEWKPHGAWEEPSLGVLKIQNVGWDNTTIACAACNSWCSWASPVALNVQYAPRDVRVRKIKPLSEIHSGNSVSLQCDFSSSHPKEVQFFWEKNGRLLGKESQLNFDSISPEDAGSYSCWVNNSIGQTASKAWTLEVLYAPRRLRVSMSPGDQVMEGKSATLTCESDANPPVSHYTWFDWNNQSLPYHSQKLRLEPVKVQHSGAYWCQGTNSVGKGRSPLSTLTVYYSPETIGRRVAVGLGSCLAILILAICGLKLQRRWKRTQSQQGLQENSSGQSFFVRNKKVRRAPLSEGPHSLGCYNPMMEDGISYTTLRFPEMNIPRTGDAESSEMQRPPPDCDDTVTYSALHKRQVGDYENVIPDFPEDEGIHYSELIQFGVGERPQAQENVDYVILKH
# Procedure, shortened: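 Neutravidin-precoated plates (1 μg/well, overnight, 4°C) were blocked with 0.5% BSA in HBSS for 30 min at 37°C. Biotinylated Siaα2-6LacNAc-PAA (0.625 μg/mL) was bound 1 h at RT. Inhibitor and precomplexed hCD22-Fc/goat anti-human IgG F(ab')2 were added and bound 30 min at 37°C. After HBSS washes: TMB, H2SO4 stop, OD450. Triplicates, mean ± SD.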
# [3] = biological target: B-cell receptor CD22 (Homo sapiens) (UniProt P20273); experiment: Ratio of IC50 for 9-(4'-hydroxy-4-biphenyl)acetamido-9-deoxy-Neu5Gca2-6GalOMP to IC50 for compound at human CD22
# Procedure, shortened: (§1)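 Relative inhibitory potency (rIP) = IC50 of the 9-biphenylacetamido Neu5Gcα2-6GalOMP reference divided by IC50 of the test sialoside, each IC50 taken from the competition ELISA for the respective CD22 species. Values above 1.0 mean tighter binding than the reference.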
# Homo sapiens = species on record: Homo sapiens; experiment: Selectivity ratio of IC50 for human MAG to IC50 for human CD22
# B-cell receptor CD22 [4] = biological target: T3, B-cell receptor CD22 (Mus musculus, UniProt P35329); experiment: Antagonist activity at mouse CD22 after 1 hr by competitive ELISA; format: functional
# T3 sequence (P35329 whole entry): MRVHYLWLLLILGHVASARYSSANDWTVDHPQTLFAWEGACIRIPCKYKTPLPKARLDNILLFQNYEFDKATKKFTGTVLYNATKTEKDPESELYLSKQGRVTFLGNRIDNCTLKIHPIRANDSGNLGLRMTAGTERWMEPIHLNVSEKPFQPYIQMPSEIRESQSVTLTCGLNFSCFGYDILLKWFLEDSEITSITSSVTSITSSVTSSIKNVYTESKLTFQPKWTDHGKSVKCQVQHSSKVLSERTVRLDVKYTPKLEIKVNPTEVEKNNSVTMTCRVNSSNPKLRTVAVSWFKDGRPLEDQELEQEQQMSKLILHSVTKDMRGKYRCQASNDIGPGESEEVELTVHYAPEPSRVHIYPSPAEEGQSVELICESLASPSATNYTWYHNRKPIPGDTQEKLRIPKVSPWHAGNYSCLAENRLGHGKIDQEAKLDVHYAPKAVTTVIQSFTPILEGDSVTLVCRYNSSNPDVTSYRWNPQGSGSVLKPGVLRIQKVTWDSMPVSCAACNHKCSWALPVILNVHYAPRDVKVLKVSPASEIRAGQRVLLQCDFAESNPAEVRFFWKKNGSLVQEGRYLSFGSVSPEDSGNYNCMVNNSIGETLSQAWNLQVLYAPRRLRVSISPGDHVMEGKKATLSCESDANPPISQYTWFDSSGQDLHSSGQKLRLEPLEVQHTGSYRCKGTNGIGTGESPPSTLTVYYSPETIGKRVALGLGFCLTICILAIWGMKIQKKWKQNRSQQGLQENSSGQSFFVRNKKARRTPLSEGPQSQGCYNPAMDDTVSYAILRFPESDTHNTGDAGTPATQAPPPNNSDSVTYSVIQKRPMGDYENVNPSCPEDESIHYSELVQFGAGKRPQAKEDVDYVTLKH
# Procedure, shortened: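 Competition ELISA. Wells coated overnight with streptavidin (40 μg/mL in 50 mM NaHCO3, pH 8.5), then loaded 1 h with biotinylated sialoside probe (4 μg/mL in PBS) and blocked 3 h with 0.5% BSA/PBS. Graded inhibitor concentrations were incubated 1 h with 0.5 μg CD22Fc. After PBS/0.05% Tween 20 washes, bound Fc was detected with alkaline phosphatase anti-human IgG Fc. Triplicates, mean ± SD.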
# [5] = biological target: T4, B-cell receptor CD22 (Mus musculus) (UniProt P35329); experiment: Ratio of IC50 for 9-(4'-hydroxy-4-biphenyl)acetamido-9-deoxy-Neu5Gca2-6GalOMP to IC50 for compound at mouse CD22
# T4 sequence (whole entry): T3 sequence (P35329 whole entry)
# Procedure, shortened: as §1
# [6] = biological target: T1, Myelin-associated glycoprotein; experiment: Inhibition of human MAG after 1 hr by competitive ELISA; conditions: in the assay text read “after 30 min” for “after 1 hr”
# Procedure, shortened: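 Neutravidin plates as for hCD22, with biotinylated Siaα2-3LacNAc-PAA (0.33 μM) bound 1 h at RT. MAG-Fc (~0.12 μg/ml) was pretreated with V. cholerae sialidase (0.4 mU/ml) 45 min, stopped with 1 mM EDTA, then complexed 45 min with goat anti-human IgG F(ab')2 (0.05 μg/mL) and HRP anti-goat F(ab')2 (0.0167 μg/mL). Complex was diluted 3:2, bound with inhibitor 30 min at 37°C, and read by TMB at OD450.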
Structure (SMILES),IC50 [1] [µM],IC50 (B-cell receptor CD22 [2]) [µM],Ratio IC50 [3],Ratio IC50 (Homo sapiens),IC50 (B-cell receptor CD22 [4]) [µM],Ratio IC50 [5],IC50 [6] [µM]
O=C(CO)N[C@H]1[C@H]([C@H](O)[C@H](O)CNCc2ccc(-c3ccc(O)cc3)cc2)O[C@@](OCc2ccc(-c3ccccc3)cc2)(C(=O)O)C[C@@H]1O,16.6,1.12,0.5,7.4,23.3,0.3,–
O=C(Cc1ccc(-c2ccc(F)cc2)cc1)NC[C@@H](O)[C@@H](O)[C@@H]1O[C@@](OCc2ccccc2)(C(=O)O)C[C@H](O)[C@H]1NC(=O)CO,–,–,–,–,5,0.77,–
COc1ccc(O[C@@H]2O[C@H](CO[C@]3(C(=O)O)C[C@H](O)[C@@H](NC(=O)CO)[C@H]([C@H](O)[C@H](O)CNC(=O)Cc4ccc(-c5ccc(O)cc5)cc4)O3)[C@H](O)[C@H](O)[C@H]2O)cc1,136,–,–,41.5,3.84,–,–
O=C(CO)N[C@H]1[C@H]([C@H](O)[C@H](O)CNCc2ccc(-c3ccc(O)cc3)cc2)O[C@@](OCc2ccccc2)(C(=O)O)C[C@@H]1O,–,0.82,0.6,3.4,5.03,1.2,9.27
COc1ccc(O[C@@H]2O[C@H](CO[C@]3(C(=O)O)C[C@H](O)[C@@H](NC(=O)CO)[C@H]([C@H](O)[C@H](O)CNCc4ccc(-c5ccc(O)cc5)cc4)O3)[C@H](O)[C@H](O)[C@H]2O)cc1,–,0.53,1,11.4,6.43,1,37.4

# Stronger by IC50 (B-cell receptor CD22 [4]), values ahead:
IC50 [1] [µM],IC50 (B-cell receptor CD22 [2]) [µM],Ratio IC50 [3],Ratio IC50 (Homo sapiens),IC50 (B-cell receptor CD22 [4]) [µM],Ratio IC50 [5],IC50 [6] [µM],Structure (SMILES)
164,0.07,12,432,0.19,20.2,–,O=C(Cc1ccc(-c2ccc(O)cc2)cc1)NC[C@@H](O)[C@@H](O)[C@@H]1O[C@@](OCc2ccc(-c3ccccc3)cc2)(C(=O)O)C[C@H](O)[C@H]1NC(=O)CO
171,0.13,7,712,0.1,38.4,–,O=C(Cc1ccc(-c2ccc(O)cc2)cc1)NC[C@@H](O)[C@@H](O)[C@@H]1O[C@@](OCc2ccccc2)(C(=O)O)C[C@H](O)[C@H]1NC(=O)CO

# Source: ChEMBL document CHEMBL1681770, “CD22-antagonists with nanomolar potency: the synergistic effect of hydrophobic groups at C-2 and C-9 of sialic acid scaffold” (Bioorg Med Chem, 2011)
